From ChEMBL document CHEMBL1132971, “New azolidinediones as inhibitors of protein tyrosine phosphatase 1B with antihyperglycemic properties” (J Med Chem, 2000)
pIC50: −log10 of the molar value. Active and inactive are the calls of the source. The calls are words filed in the database; no cut-off is given here.

What was measured:
Mus musculus [1] = assay: (§1) Evaluated in vivo for their ability to decrease plasma glucose levels in diabetic C57BL/KsJ db/db mouse at a dose 100 mg/kg/day, *p indicates <0.05; type: functional
How it was run: (§2)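 Diabetic db/db or ob/ob mice dosed orally once daily for 4 days. Plasma glucose and insulin reported as percent change from a vehicle-treated group. 4-6 mice per group. Significance set at p < 0.05 or p < 0.01 versus vehicle; NS means generally less than -15% change.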

[2] = biological target: T1, Tyrosine-protein phosphatase non-receptor type 1 (Mus musculus) (UniProt P35821); assay: In vivo ability to decrease plasma glucose levels in diabetic C57BL/KsJ ob/ob mouse at a dose 100 mg/kg/day; type: functional, organism-based; how it was run: as §2
T1 sequence (whole entry): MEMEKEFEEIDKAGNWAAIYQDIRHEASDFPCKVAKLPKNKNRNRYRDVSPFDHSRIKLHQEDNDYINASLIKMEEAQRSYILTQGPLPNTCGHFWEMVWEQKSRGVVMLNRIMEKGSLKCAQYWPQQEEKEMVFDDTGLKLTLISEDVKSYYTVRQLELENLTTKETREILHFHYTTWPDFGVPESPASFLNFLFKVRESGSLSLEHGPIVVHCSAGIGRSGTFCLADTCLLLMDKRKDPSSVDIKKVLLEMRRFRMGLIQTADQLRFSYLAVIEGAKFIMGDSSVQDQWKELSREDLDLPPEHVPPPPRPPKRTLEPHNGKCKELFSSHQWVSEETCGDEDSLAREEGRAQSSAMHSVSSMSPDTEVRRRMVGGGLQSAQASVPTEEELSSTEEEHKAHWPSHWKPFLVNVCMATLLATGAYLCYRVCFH

[3] = biological target: T2, Tyrosine-protein phosphatase non-receptor type 1 (Rattus norvegicus) (UniProt P20417); assay: Inhibition of PTPase (PTP1B) activity in rat hepatic membrane at 50 uM concentration, using pNPP as the substrate; type: cell membranes; details: Liver
T2 sequence (whole entry): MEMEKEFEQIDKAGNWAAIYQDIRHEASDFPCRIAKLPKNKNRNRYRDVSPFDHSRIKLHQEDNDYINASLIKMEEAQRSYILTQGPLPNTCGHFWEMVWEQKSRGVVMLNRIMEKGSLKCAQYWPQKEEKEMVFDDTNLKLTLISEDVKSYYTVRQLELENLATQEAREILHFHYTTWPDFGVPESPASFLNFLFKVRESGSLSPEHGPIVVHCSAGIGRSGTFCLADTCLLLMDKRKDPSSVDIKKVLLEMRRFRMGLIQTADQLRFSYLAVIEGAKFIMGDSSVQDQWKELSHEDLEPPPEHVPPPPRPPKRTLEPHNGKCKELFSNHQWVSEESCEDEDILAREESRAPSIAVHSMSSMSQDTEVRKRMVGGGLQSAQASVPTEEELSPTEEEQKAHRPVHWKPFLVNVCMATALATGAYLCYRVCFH
How it was run: (§3)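 Liver membranes from male Sprague-Dawley rats (100-150 g), about 30 µg protein per well. Preincubated 10 min at 37 °C with compound in 1.25% DMSO in 50 mM HEPES pH 7.4. Then 6.33 mM pNPP for 30 min at 37 °C, stopped with NaOH. p-Nitrophenol read at 410 nm. Run in triplicate. Reported as percent of untreated control.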

[4] = biological target: T1, Tyrosine-protein phosphatase non-receptor type 1 (Mus musculus); assay: Ability to decrease plasma insulin levels in mouse at a dose 100 mg/kg/day; type: functional, organism-based; how it was run: as §2
Mus musculus [5] = assay: Evaluated in vivo for their ability to decrease plasma glucose levels in diabetic C57BL/KsJ db/db mouse at a dose 100 mg/kg/day.; type: functional; how it was run: as §2
Mus musculus [6] = assay: Evaluated for their ability to decrease plasma insulin levels in mouse at a dose 100 mg/kg/day.([…]); type: functional; how it was run: as §2
Mus musculus [7] = assay: Evaluated in vivo for their ability to decrease plasma glucose levels in diabetic C57BL/KsJ ob/ob mouse at a dose 100 mg/kg/day.([…]); type: functional; how it was run: as §2
[8] = biological target: T2, Tyrosine-protein phosphatase non-receptor type 1 (Rattus norvegicus); assay: IC50 for PTPase activity, recombinant r-PTP1B as the enzyme .
Mus musculus [9] = assay: Evaluated for their ability to decrease plasma insulin levels in mouse at a dose 50 mg/kg/day. **p indicates <0.01; type: functional; how it was run: as §2
Mus musculus [10] = assay: Evaluated in vivo for their ability to decrease plasma glucose levels in diabetic C57BL/KsJ db/db mouse at a dose 100 mg/kg/day. *p indicates <0.05; type: functional
How it was run: (§4)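 Mice dosed orally once daily for 4 days; plasma glucose and insulin measured and expressed as percent change versus a vehicle-treated group (mean ± SE, 4-6 mice/group). NS is generally less than -15% change. Significance is versus vehicle-treated mice.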

Mus musculus [11] = assay: Evaluated in vivo for their ability to decrease plasma glucose levels in diabetic C57BL/KsJ ob/ob mouse at a dose 50 mg/kg/day.; type: functional, organism-based; how it was run: as §2
Mus musculus [12] = assay: Evaluated in vivo for their ability to decrease plasma glucose levels in diabetic C57BL/KsJ db/db mouse at a dose 50 mg/kg/day, *p indicates <0.05; type: functional; how it was run: as §2
[13] = biological target: T3, Tyrosine-protein phosphatase non-receptor type 1 (Rattus norvegicus, UniProt P20417); assay: Inhibition of PTPase activity using recombinant r-PTP1B and IR-triphosphopeptide as substrate; ND is no data.
T3 sequence (P20417 whole entry): T2 sequence (whole entry)
How it was run: (§5)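 Rat recombinant PTP1B in 33 mM TRIS-HCl, 2 mM EDTA, 50 mM β-mercaptoethanol, pH 7.4 (about 1000-2000 nmol/min/mg). Preincubated 10 min at 37 °C with or without compound in HEPES buffer pH 7.4. Released phosphate read by malachite green-ammonium molybdate at 650 nm against a phosphate standard. Quadruplicates. IC50 by four-parameter logistic fit.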

[14] = biological target: T4, Tyrosine-protein phosphatase non-receptor type 1 (Homo sapiens, UniProt P18031); assay: Concentration required to inhibit PTPase activity, recombinant Protein Tyrosine Phosphatase 1b as the enzyme at a concentration 2.5 uM.; how it was run: as §5
T4 sequence (P18031 whole entry): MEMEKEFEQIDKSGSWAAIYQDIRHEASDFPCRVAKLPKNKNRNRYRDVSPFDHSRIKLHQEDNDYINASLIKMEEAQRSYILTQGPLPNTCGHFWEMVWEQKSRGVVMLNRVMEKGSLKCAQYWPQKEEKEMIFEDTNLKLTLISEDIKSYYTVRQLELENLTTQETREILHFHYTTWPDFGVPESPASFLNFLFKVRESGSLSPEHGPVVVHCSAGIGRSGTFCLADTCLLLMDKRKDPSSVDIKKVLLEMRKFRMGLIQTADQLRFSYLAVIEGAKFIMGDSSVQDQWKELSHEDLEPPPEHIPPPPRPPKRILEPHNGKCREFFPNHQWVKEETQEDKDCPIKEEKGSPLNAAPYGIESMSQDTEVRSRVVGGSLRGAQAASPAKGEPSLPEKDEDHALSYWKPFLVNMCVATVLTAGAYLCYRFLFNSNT

[15] = biological target: T2, Tyrosine-protein phosphatase non-receptor type 1 (Rattus norvegicus); assay: Inhibition of PTPase activity in rat hepatic membrane at a concentration of 250 uM using pNPP as the substrate; type: cell membranes; details: Liver; how it was run: as §3
Mus musculus [16] = assay: Evaluated in vivo for their ability to decrease plasma glucose levels in diabetic C57BL/KsJ db/db mouse at a dose 100 mg/kg/day.([…]); type: functional; how it was run: as §2
Mus musculus [17] = assay: as §1; type: functional; how it was run: as §4; remark: listed apart in the source
Mus musculus [18] = assay: Evaluated for their ability to decrease plasma insulin levels in mouse at a dose 100 mg/kg/day, **p indicates <0.01; type: functional; how it was run: as §2
Mus musculus [19] = assay: Evaluated in vivo for their ability to decrease plasma glucose levels in diabetic C57BL/KsJ ob/ob mouse at a dose 100 mg/kg/day, **p indicates <0.01; type: functional; how it was run: as §2

## C/C(=C\Cn1oc(=O)[nH]c1=O)c1ccc(OCc2nc(-c3ccc(C(F)(F)F)cc3)oc2C)cc1
Mus musculus [1]
  Decrease: 16%
[2]
  Decrease: Not significant
[3]
  inhibition: 4.3%
[4]
  Decrease: Not significant

## C/C(=C\CC1SC(=O)NC1=O)c1cccc(OCc2nc(-c3ccc(OC(F)(F)F)cc3)oc2C)c1 (configuration not stated)
Mus musculus [5]
  Decrease: 18%
[3]
  inhibition: 46%
Mus musculus [6]
  Decrease: 63%
Mus musculus [7]
  Decrease: 44%
[8]
  IC50: 1.5 µM

## Cc1oc(-c2ccc(C(F)(F)F)cc2)nc1COc1cccc(/C=C/C(C)n2oc(=O)[nH]c2=O)c1 (configuration not stated)
Mus musculus [9]
  Decrease: 83%
Mus musculus [10]
  Decrease: 41%
Mus musculus [11]
  Decrease: inactive
[3]
  inhibition: 49%

## C/C(=C/C=C/Cn1oc(=O)[nH]c1=O)c1cccc(OCc2nc(-c3ccccc3)oc2C)c1
Mus musculus [12]
  Decrease: 19%
[2]
  Decrease: Not significant
[3]
  inhibition: 55%
[13]
  IC50: Not significant
[4]
  Decrease: Not significant

## C/C(=C\Cn1oc(=O)[nH]c1=O)c1cccc(OCc2ccccn2)c1
[3]
  inhibition: 5%
[14]
  pIC50: 5.05

## Cc1c(C)c2c(c(C)c1O)CCC(C)(COc1ccc(CC3SC(=O)NC3=O)cc1)O2 (configuration not stated) [TROGLITAZONE]
[15]
  inhibition: 29%
Mus musculus [16]
  Decrease: 34%

## C/C(=C\Cn1oc(=O)[nH]c1=O)c1cccc(OCc2nc(-c3ccc(OC(F)(F)F)cc3)oc2C)c1
Mus musculus [17]
  Decrease: 41%
Mus musculus [18]
  Decrease: 82%
[3]
  inhibition: 57%
[13]
  IC50: Not significant
Mus musculus [19]
  Decrease: 39%
